Converted amounts (≈) assume the structure as drawn.
What was measured:
[1] = test system: Hs68; test: Cytotoxic activity in Hs 68 cell line by inhibition of cell proliferation; type: functional; details: Homo sapiens
[2] = test system: Human betaherpesvirus 5; test: Antiviral activity determined against human cytomegalovirus (HCMV) in Hs 68 cell line by plaque reduction assay; type: functional, organism-based; details: Human betaherpesvirus 5, Hs68
[3] = test system: Mus musculus; test: The area under concentration-time curve(AUC) was determined at 5 mg/kg of compound dose, administered intravenously in mice; type: ADME, organism-based; parameters: dose 5 mg/kg, route intravenous; details: in vivo, iv
Procedure, shortened: (§1)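 Mice dosed po or iv, and plasma sampled over time. Non-compartmental analysis of mean plasma concentrations gave Cmax, AUC and t1/2. AUC taken by linear trapezoidal method from zero to last sample, extrapolated to infinity with terminal slope λz. t1/2 = 0.693/λz. Mean of triplicates (SD<8%).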

[4] = test system: Mus musculus; test: The area under concentration-time curve(AUC) was determined at 50 mg/kg of compound dose, administered perorally in mice; type: ADME, organism-based; parameters: dose 50 mg/kg, route oral; details: in vivo, po; procedure, shortened: as §1
[5] = Pharmacokinetic studies were carried out in vivo after administration of compound at 50 mg/kg perorally in mice; type: ADME, organism-based; parameters: dose 50 mg/kg, route oral; details: mouse, po; procedure, shortened: as §1
[6] = (§2) Half life was evaluated at 50 mg/kg of compound dose, administered perorally in mice; type: ADME, organism-based; parameters: dose 50 mg/kg, route oral; details: mouse, in vivo, po
Procedure, shortened: (§3)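 Mouse PK with plasma levels after oral dosing. Mean plasma data analysed non-compartmentally. Terminal slope (λz) obtained from the concentration-time curve, and t1/2 taken as 0.693/λz. Data are means of triplicates (SD<8%).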

[7] = Pharmacokinetic studies were carried out in vivo after administration of compound at 5 mg/kg intravenously in mice; type: ADME, organism-based; parameters: dose 5 mg/kg, route intravenous; details: mouse, iv; procedure, shortened: as §1
[8] = test system: Mus musculus; test: The area under concentration-time curve(AUC) was determined at 5 mg/kg of compound dose, administered perorally in mice; type: ADME, organism-based; parameters: dose 5 mg/kg, route oral; details: in vivo, po; procedure, shortened: as §1
[9] = test system: Mus musculus; test: The area under concentration-time curve(AUC) was determined at 50 mg/kg of compound dose, administered intravenously in mice; type: ADME, organism-based; parameters: dose 50 mg/kg, route intravenous; details: in vivo, iv; procedure, shortened: as §1
[10] = Pharmacokinetic studies were carried out in vivo after administration of compound at 5 mg/kg perorally in mice; type: ADME, organism-based; parameters: dose 5 mg/kg, route oral; details: mouse, po; procedure, shortened: as §1
[11] = Pharmacokinetic studies were carried out in vivo after administration of compound at 50 mg/kg intravenously in mice; type: ADME, organism-based; parameters: dose 50 mg/kg, route intravenous; details: mouse, iv; procedure, shortened: as §1
[12] = Percent oral bioavailability was determined after administration of compound at 5 mg/kg perorally in mice; type: ADME, organism-based; details: mouse, in vivo, read-out: BA
Procedure, shortened: (§4)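 Mouse PK comparing oral and intravenous dosing. AUC estimated by linear trapezoid from time zero to last sample, extrapolated to infinity via terminal slope. Oral bioavailability calculated as AUCpo,0-∞/AUCiv,0-∞ at the corresponding dose. Mean of triplicate data (SD<8%).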

[13] = Percent oral bioavailability was determined after administration of compound at 50 mg/kg perorally in mice; type: ADME, organism-based; details: mouse, in vivo, read-out: BA; procedure, shortened: as §4
[14] = Half life was evaluated at 5 mg/kg of compound dose, administered perorally in mice; type: ADME, organism-based; parameters: dose 5 mg/kg, route oral; details: mouse, in vivo, po; procedure, shortened: as §3
[15] = test system: Mus musculus; test: as §2; type: ADME, organism-based; parameters: dose 50 mg/kg, route oral; details: in vivo, po; procedure, shortened: as §3
[16] = test system: Mus musculus; test: Half life was evaluated at 5 mg/kg of compound dose, administered intravenously in mice; details: in vivo, iv

IC50 [2] [µg/mL]	Structure (SMILES)	CC50 [1] [µg/mL]	further results
> 25	COc1ccccc1CNC(=O)c1ccc2c(Br)nccc2n1	~25 (≈ 67.2 µM)	–
> 10	COc1ccccc1CNC(=O)c1ccc2c(C)nccc2n1	> 25	–
> 10	COc1ccccc1CNC(=O)c1ccc2c(Cl)nccc2n1	~3.2 (≈ 9.76 µM)	–
0.17 (≈ 0.598 µM)	O=C(NCCc1cccs1)C1=Cc2ccncc2CC1	15 (≈ 52.7 µM)	–
0.71 (≈ 2.55 µM)	O=C(NCCc1ccccc1)C1=Cc2ccncc2CC1	25 (≈ 89.8 µM)	–
0.68 (≈ 2.11 µM)	CC(C)Oc1ccccc1CNC(=O)C1=Cc2ccncc2CC1	12.5 (≈ 38.8 µM)	–
0.64 (≈ 2.17 µM)	COc1ccccc1CNC(=O)C1=Cc2ccncc2CC1	> 50	AUC [3]: 57 ug m-1 min-1; AUC [4]: 734 ug m-1 min-1; Cmax [5]: 12500 ng/mL; half-life [6]: 42.3 min; Cmax [7]: 6940 ng/mL
0.1 (≈ 0.315 µM)	O=C(NCCc1c[nH]c2ccccc12)C1=Cc2ccncc2CC1	5 (≈ 15.8 µM)	AUC [3]: 94 ug m-1 min-1; AUC [8]: 21 ug m-1 min-1; AUC [9]: 2914 ug m-1 min-1; AUC [4]: 1762 ug m-1 min-1; Cmax [10]: 600 ng/mL; Cmax [11]: 57800 ng/mL; Cmax [5]: 15100 ng/mL; bioavailability [12]: 22.5%; bioavailability [13]: 60.4%; half-life [14]: 15.2 min; half-life [6]: 72.5 min; T1/2 [15]: 43.9 min; Cmax [7]: 5560 ng/mL; T1/2 [16]: 14.2 min
0.23 (≈ 0.68 µM)	COc1ccc(OC)c(CCNC(=O)C2=Cc3ccncc3CC2)c1	> 50	–
~10 (≈ 32.1 µM)	COc1ccccc1CNC(=O)c1ccc2c(F)nccc2n1	~10 (≈ 32.1 µM)	–
~10 (≈ 32.4 µM)	COc1ccccc1CNC(=O)c1ccc2c(N)nccc2n1	~12.5 (≈ 40.5 µM)	–
> 25	COc1ccccc1CNC(=O)c1ccc2c(OC)nccc2n1	> 50	–
10 (≈ 32.4 µM)	COc1ccccc1CCNC(=O)C1=Cc2ccncc2CC1	> 25	–
25 (≈ 84.4 µM)	COc1ccccc1CNC(=O)C1CCc2cnccc2C1 (centres undefined)	100 (≈ 337 µM)	–
> 25	COc1ccccc1CNC(=O)c1ccc2c[n+]([O-])ccc2n1	100 (≈ 323 µM)	–

Reference: ChEMBL document CHEMBL1133219, “Design and evaluation of dihydroisoquinolines as potent and orally bioavailable human cytomegalovirus inhibitors” (Bioorg Med Chem Lett, 2000)
